{"source": "ChEMBL document CHEMBL4513216", "about": "“Probing the Open Global Health Chemical Diversity Library for Multistage-Active Starting Points for Next-Generation Antimalarials” (ACS Infect Dis, 2020)"}
{"assay": "Toxicity liver stage against HepG2, at 10uM", "assay_type": "cell-based", "set-up": "test concentration 10 uM, cell line HepG2-A16-CD81EGFP", "settings": "human, HepG2-A16-CD81EGFP cells; read-out: INHIBITION", "summary_of_the_method": "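Uninfected HepG2-A16-CD81EGFP cells, 3 × 10^3 per well, 1536-well, plated on prespotted compound at 10 μM final, parasite-free screening media added to match infected plates; puromycin 10 μM positive, DMSO 0.5% negative; run in parallel with 48 h PbLuc assay at 37 °C, 5% CO2; viability by CellTiter-Glo luminescence, normalized to controls.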", "units": {"cytotoxicity at 10 µM": "%"}}
{"molecule": "Fc1ccc(CN2CCCC(Cn3cncn3)C2)c2ncccc12", "note": "(stereo unspecified)", "cytotoxicity at 10 µM": -12.4}
{"molecule": "Cc1cc(C)n(CC(C)CNC(=O)[C@@H](C)NC(=O)OC(C)(C)C)n1", "note": "(stereo partly specified)", "cytotoxicity at 10 µM": -4.25}
{"molecule": "CC(C)OCCNC(=O)C1CCC(=O)N(C2CCCC2)C1", "note": "(stereo unspecified)", "cytotoxicity at 10 µM": -12.5}
{"molecule": "CCCc1cncnc1N1CCC2(CCC(=O)N(CCCO)C2)CC1", "cytotoxicity at 10 µM": 2.8}
{"molecule": "Cc1ccc2nc(C(=O)N3C[C@@H](C(=O)O)[C@H](c4ccccc4)C3)cn2c1", "cytotoxicity at 10 µM": 5.96}
{"molecule": "COc1cccc(-c2n[nH]c3c2CN(C(=O)c2oc(C)cc2C)CC3)c1", "cytotoxicity at 10 µM": -3.17}
{"molecule": "Cc1ccc2nc(CN3CCN(C4CCCCC4)C(=O)C3)cc(O)c2c1", "cytotoxicity at 10 µM": 12.9}
{"molecule": "CC(C)CC(NC(=O)c1cc(C2CC2)n[nH]1)c1ncnn1C", "note": "(stereo unspecified)", "cytotoxicity at 10 µM": 4.93}
{"molecule": "COCCC1(CO)CCCN(Cc2ccc(C(F)(F)F)nc2)C1", "note": "(stereo unspecified)", "cytotoxicity at 10 µM": -146}
{"molecule": "COc1cccc2ccc(N3CCC(O)(c4ccc(C)cn4)CC3)nc12", "cytotoxicity at 10 µM": -0.942}
{"molecule": "COCC(c1ccccn1)N(C)C(=O)c1cc(-c2cccn2C)n[nH]1", "note": "(stereo unspecified)", "cytotoxicity at 10 µM": -3.39}
{"molecule": "COCC(=O)NCc1cc2n(n1)CCCN(Cc1ccccc1SC)C2", "cytotoxicity at 10 µM": 2.04}
{"molecule": "CC(C)C1CN(c2nccc(N)n2)CCC(=O)N1Cc1ccc(F)cc1", "note": "(stereo unspecified)", "cytotoxicity at 10 µM": -5.04}
{"molecule": "COc1ccc(CCN)cc1-c1ccc(S(C)(=O)=O)cc1", "cytotoxicity at 10 µM": -6.23}
{"molecule": "O=c1cc(CN2CCCCC2c2cccc(F)c2)[nH]c2ncnn12", "note": "(stereo unspecified)", "cytotoxicity at 10 µM": -3.46}
{"molecule": "Cc1nc2c(c(NC(C)c3nnn[nH]3)n1)Cc1ccccc1OC2", "note": "(stereo unspecified)", "cytotoxicity at 10 µM": 1.07}
{"molecule": "CCOC(=O)c1n[nH]cc1CN1CCOC(Cc2ccc(F)cc2)C1", "note": "(stereo unspecified)", "cytotoxicity at 10 µM": -3.92}
{"molecule": "CC(=O)C1(c2ccccc2)CCN(C(=O)C2CNCCO2)CC1", "note": "(stereo unspecified)", "cytotoxicity at 10 µM": -3.73}
{"molecule": "O=C(c1cncc(N2CCCC3(CCNCC3)CC2)n1)N1CCCCC1", "cytotoxicity at 10 µM": -3.38}
{"molecule": "CC(=O)NCCNC(=O)C1(N2CCCCC2)Cc2ccccc2C1", "cytotoxicity at 10 µM": -6.53}
{"molecule": "Cc1nc(O)cc(CN2CC=C(c3cnn(-c4ccccc4)c3)CC2)n1", "cytotoxicity at 10 µM": -10.5}
{"molecule": "CCc1ccc2nc(NCCOCCO)cc(C)c2c1", "cytotoxicity at 10 µM": -2.78}
{"molecule": "Cc1nn(C)c2ncnc(N3CCCC(OCc4ccccn4)C3)c12", "note": "(stereo unspecified)", "cytotoxicity at 10 µM": 7.96}
{"molecule": "CN(CC(=O)N1CC(Oc2ccccc2Cl)C1)Cc1ccncc1", "cytotoxicity at 10 µM": -2.67}
{"molecule": "CCN(Cc1noc(C)n1)C(=O)CCc1scnc1C", "cytotoxicity at 10 µM": 2.13}
{"molecule": "O=C(Nc1nncs1)N1CCCN(C2CCCCC2)CC1", "cytotoxicity at 10 µM": 1.48}
{"molecule": "COCCCN1CC2(CCCN(c3ncc4nc[nH]c4n3)C2)CCC1=O", "note": "(stereo unspecified)", "cytotoxicity at 10 µM": -5.64}
{"molecule": "O=C(NCCc1nccs1)c1cn(CCN2CCNCC2)nn1", "cytotoxicity at 10 µM": -4.41}
{"molecule": "O=C(c1ccc(-c2cnco2)cc1)N1CCC(Nc2cccnn2)CC1", "cytotoxicity at 10 µM": -0.692}
{"molecule": "COc1cc(CNC2CCc3nc(C)nn3C2)cc2c1OCO2", "note": "(stereo unspecified)", "cytotoxicity at 10 µM": -11.6}
{"molecule": "Cc1nc(C)n(CC2CCCN(Cc3cccc(C(N)=O)c3)C2)n1", "note": "(stereo unspecified)", "cytotoxicity at 10 µM": -29}
{"molecule": "Cc1nn(C)c(C)c1C1CCCN1C(=O)c1ccc2c(c1)OCCO2", "note": "(stereo unspecified)", "cytotoxicity at 10 µM": -10.6}
{"molecule": "CC(C)c1nc(C2CCCN(C(=O)CCc3cscn3)C2)no1", "note": "(stereo unspecified)", "cytotoxicity at 10 µM": -17.2}
{"molecule": "CN(CC(N)=O)CC(=O)N1CC=C(c2ccccc2)CC1", "cytotoxicity at 10 µM": -5.1}
{"molecule": "c1ccc2nc(N3CCOC(Cn4cncn4)C3)cnc2c1", "note": "(stereo unspecified)", "cytotoxicity at 10 µM": -11.5}
{"molecule": "Cc1noc(C)c1CN1CCC(c2ccnn2CCO)CC1", "cytotoxicity at 10 µM": -9.73}
{"molecule": "Cc1nnc2n1CCN(CCCS(=O)(=O)c1ccccc1)C2", "cytotoxicity at 10 µM": -11.2}
{"molecule": "CC(Cn1cccn1)NCc1csc(-c2ccsc2)n1", "note": "(stereo unspecified)", "cytotoxicity at 10 µM": -3.96}
{"molecule": "CN(CCNC(=O)NCc1ccsc1)C1CCCC1", "cytotoxicity at 10 µM": -12.4}
{"molecule": "Cc1cnn(CC2CN(Cc3nc4ccccc4n3C)CCO2)c1", "note": "(stereo unspecified)", "cytotoxicity at 10 µM": 0.338}
{"molecule": "c1coc(-c2nc(CN3CCn4c(nnc4C4CC4)C3)cs2)c1", "cytotoxicity at 10 µM": -4.64}
{"molecule": "COc1cccc(CNC(=O)CN2CCCCC2Cn2cccn2)c1", "note": "(stereo unspecified)", "cytotoxicity at 10 µM": 2.77}
{"molecule": "CN1CCC2(CC1)C(=O)N(c1cccnc1)c1ccc(F)cc12", "cytotoxicity at 10 µM": 3.65}
{"molecule": "COCCNC(=O)[C@H]1CN(Cc2scnc2C)C[C@H]2OCC[C@@H]12", "cytotoxicity at 10 µM": -8.94}
{"molecule": "O=C(C1CCOCC1)N1C[C@@H]2[C@@H](C1)OCC(=O)N2Cc1ccncc1", "cytotoxicity at 10 µM": -8.8}
{"molecule": "c1c2c(nn1CC1CCOCC1)C(CNC1CCOCC1)OCC2", "note": "(stereo unspecified)", "cytotoxicity at 10 µM": 5.83}
{"molecule": "CN(Cc1ccco1)C[C@@H]1OC[C@H]2CN(Cc3nccs3)CC[C@H]21", "cytotoxicity at 10 µM": -5.46}
{"molecule": "CCn1ncc2c1C(COCC1CC1)N(Cc1cnn(C)c1)CC2", "note": "(stereo unspecified)", "cytotoxicity at 10 µM": 8.98}
{"molecule": "O=C1CCCN1Cc1ncn2c1CN(C(=O)N1CCCC1)CCC2", "cytotoxicity at 10 µM": -2.36}
{"molecule": "Cc1cccc(CN2CCc3[nH]nc(C(=O)N(C)C)c3C2)n1", "cytotoxicity at 10 µM": -0.596}
{"molecule": "CN(C)C(=O)N1CCC2(CCCN(CCOc3ccccc3)C2)C1", "note": "(stereo unspecified)", "cytotoxicity at 10 µM": -0.537}
{"molecule": "CC(C)NC(=O)N1CC[C@H]2[C@H]1CCN2c1ncccn1", "cytotoxicity at 10 µM": -0.155}
{"molecule": "Cn1cc(CN2CC[C@@H]3[C@H]2CCC(=O)N3c2ccccc2)cn1", "cytotoxicity at 10 µM": 7.42}
{"molecule": "Cc1cccc(CN2CCn3cc(Cn4cccn4)nc3C2)n1", "cytotoxicity at 10 µM": 3.27}
{"molecule": "CCc1cnc(N2C[C@@H]3C[C@H](C(=O)NC)[C@H](C2)O3)nc1", "cytotoxicity at 10 µM": 9.76}
{"molecule": "CCc1cnc(N2C[C@@H]3C[C@H](C(=O)N(C)C)[C@H](C2)O3)nc1", "cytotoxicity at 10 µM": -12.1}
